Activity calls are given as the source filed them. No cut-off for these calls is given here.
Assays:
Cannabinoid receptor 2 [1] = target: T1, Cannabinoid receptor 2 (Homo sapiens, UniProt P34972); experiment: Inverse agonist activity at human CB2 receptor expressed in CHO cell membrane assessed as increase in forskolin-stimulated cAMP production at 10 uM by scintillation counting analysis relative to WIN55212-2
Summary of the method: (§1)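 Whole hCB₂ CHO cells (1 × 10⁶/assay) in HEPES-buffered saline with glucose, pH 7.4, preincubated 10 min at 37 °C with 0.5 mM Ro 20-1724. Compound at 1 or 10 μM with 1 μM forskolin. Stopped with cold 6% TCA, ether-extracted; cAMP measured by [³H]cAMP competition binding with adrenal binding protein. Expressed as % increase versus WIN 55,212-2 (set −100%); n = 4.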

Cannabinoid receptor 2 [2] = target: T1, Cannabinoid receptor 2; experiment: Displacement of [3H]CP-55940 from human CB2 receptor expressed in CHO cell membrane after 60 mins by scintillation counting analysis; type: cell membranes
Summary of the method: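 Human CB₂-expressing CHO cell membranes in 50 mM Tris-HCl, 0.5% BSA, 5 mM MgCl₂, 1 mM EDTA, pH 7.4. Binding of 0.5 nM [³H]CP-55,940 competed with 1 nM–10 μM compound for 60 min at 30 °C, then GF/C filtration and scintillation counting. Ki by Cheng-Prusoff from IC50; mean SEM of n = 4.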

Cannabinoid receptor 2 [3] = target: T2, Cannabinoid receptor 2 (Rattus norvegicus, UniProt Q9QZN9); experiment: Displacement of [3H]CP-55940 from Sprague-Dawley rat spleen CB2 receptor after 60 mins by scintillation counting analysis
T2 sequence (Q9QZN9 whole entry): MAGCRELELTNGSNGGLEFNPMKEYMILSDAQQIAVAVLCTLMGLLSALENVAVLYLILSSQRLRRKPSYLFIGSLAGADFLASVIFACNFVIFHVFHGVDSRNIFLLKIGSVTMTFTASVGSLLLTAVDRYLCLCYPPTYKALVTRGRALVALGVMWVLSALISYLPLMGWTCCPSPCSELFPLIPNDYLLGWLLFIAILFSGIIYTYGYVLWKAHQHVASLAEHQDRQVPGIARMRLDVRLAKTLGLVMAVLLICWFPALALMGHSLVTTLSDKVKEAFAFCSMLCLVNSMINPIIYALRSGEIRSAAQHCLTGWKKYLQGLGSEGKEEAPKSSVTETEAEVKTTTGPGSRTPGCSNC
Summary of the method: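 Competed against 0.5 nM [³H]CP-55,940 using 1 nM–10 μM compound for 60 min at 30 °C. Bound ligand collected on GF/C filters and counted. Ki from IC50 by Cheng-Prusoff; mean SEM of n = 4.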

Homo sapiens = species on record: Homo sapiens; experiment: Selectivity index, ratio of Ki for human CB1 receptor to Ki for human CB2 receptor
Cannabinoid receptor 1 [4] = target: Cannabinoid receptor 1 (Rattus norvegicus, UniProt P20272); experiment: Displacement of [3H]CP-55940 from Sprague-Dawley rat brain CB1 receptor after 90 mins by scintillation counting analysis
Summary of the method: (§2)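 Competition with [³H]CP-55,940 (1.0 nM stated in rat CB₁ section; 0.5 nM in general protocol) against 1 nM–10 μM compound, 90 min at 30 °C. GF/C filtration, scintillation counting. Ki via Cheng-Prusoff; mean SEM, n = 4.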

Cannabinoid receptor 1 [5] = target: T3, Cannabinoid receptor 1 (Homo sapiens, UniProt P21554); experiment: Displacement of [3H]CP-55940 from human CB1 receptor expressed in CHO cell membrane after 90 mins by scintillation counting analysis; type: cell membranes
Summary of the method: (§3)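 Membranes from CHO cells stably expressing human CB₁ (G418-maintained), suspended in 50 mM Tris-HCl, 0.5% BSA, 5 mM MgCl₂, 2.5 mM EDTA, pH 7.4. Displacement of 0.5 nM [³H]CP-55,940 by 1 nM–10 μM compound, 90 min, 30 °C. Filtration on GF/C, scintillation counting. Cheng-Prusoff Ki, LIGAND fitting; mean SEM, n = 4.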

Cannabinoid receptor 2 [6] = target: T1, Cannabinoid receptor 2; experiment: Inverse agonist activity at human CB2 receptor expressed in CHO cell membrane assessed as increase in forskolin-stimulated cAMP production by scintillation counting analysis; type: functional, cell membranes
Cannabinoid receptor 2 [7] = target: T1, Cannabinoid receptor 2; experiment: Inverse agonist activity at human CB2 receptor expressed in CHO cell membrane assessed as increase in forskolin-stimulated cAMP production at 1 uM by scintillation counting analysis relative to WIN55212-2; summary of the method: as §1
[8] = target: Cannabinoid receptor 1 (Rattus norvegicus) (UniProt P20272); experiment: Displacement of [3H]CP-55940 from Sprague-Dawley rat brain CB1 receptor at > 10 uM after 90 mins by scintillation counting analysis; summary of the method: as §2
Cannabinoid receptor 1 [9] = target: T3, Cannabinoid receptor 1; experiment: Displacement of [3H]CP-55940 from human CB1 receptor expressed in CHO cell membrane at > 10 uM after 90 mins by scintillation counting analysis; type: cell membranes; summary of the method: as §3
Cannabinoid receptor 2 [10] = target: T1, Cannabinoid receptor 2; experiment: Inverse agonist activity at human CB2 receptor expressed in CHO cell membrane assessed as increase in forskolin-stimulated cAMP production at 1 to 10 uM by scintillation counting analysis in presence of WIN55212-2

Chain of Cannabinoid receptor 1 (Rattus norvegicus) (P20272 whole entry): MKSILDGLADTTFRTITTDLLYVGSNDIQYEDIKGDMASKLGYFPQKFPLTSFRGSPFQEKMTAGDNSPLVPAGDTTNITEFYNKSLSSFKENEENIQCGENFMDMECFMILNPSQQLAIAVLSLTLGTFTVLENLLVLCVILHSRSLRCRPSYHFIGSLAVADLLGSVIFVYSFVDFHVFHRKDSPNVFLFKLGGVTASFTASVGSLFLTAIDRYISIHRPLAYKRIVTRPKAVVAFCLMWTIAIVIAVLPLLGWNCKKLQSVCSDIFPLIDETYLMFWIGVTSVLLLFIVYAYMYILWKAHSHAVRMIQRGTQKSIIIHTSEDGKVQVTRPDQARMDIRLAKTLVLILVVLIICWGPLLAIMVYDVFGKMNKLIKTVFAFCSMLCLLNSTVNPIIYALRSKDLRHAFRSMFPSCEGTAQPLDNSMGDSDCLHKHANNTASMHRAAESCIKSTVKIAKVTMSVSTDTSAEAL
Chain of Cannabinoid receptor 1 (Rattus norvegicus, UniProt P20272) (P20272 whole entry): as above
T1 sequence (P34972 whole entry): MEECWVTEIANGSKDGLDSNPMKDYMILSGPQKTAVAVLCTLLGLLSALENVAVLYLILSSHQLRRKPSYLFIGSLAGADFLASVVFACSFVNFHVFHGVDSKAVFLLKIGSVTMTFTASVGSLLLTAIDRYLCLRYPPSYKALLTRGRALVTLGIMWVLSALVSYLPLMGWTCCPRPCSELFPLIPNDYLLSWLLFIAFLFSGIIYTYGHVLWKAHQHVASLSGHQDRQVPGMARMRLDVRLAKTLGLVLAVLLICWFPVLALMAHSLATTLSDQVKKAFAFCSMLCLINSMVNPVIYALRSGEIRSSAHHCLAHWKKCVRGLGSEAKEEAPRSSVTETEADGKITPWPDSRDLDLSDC
T3 sequence (P21554 whole entry): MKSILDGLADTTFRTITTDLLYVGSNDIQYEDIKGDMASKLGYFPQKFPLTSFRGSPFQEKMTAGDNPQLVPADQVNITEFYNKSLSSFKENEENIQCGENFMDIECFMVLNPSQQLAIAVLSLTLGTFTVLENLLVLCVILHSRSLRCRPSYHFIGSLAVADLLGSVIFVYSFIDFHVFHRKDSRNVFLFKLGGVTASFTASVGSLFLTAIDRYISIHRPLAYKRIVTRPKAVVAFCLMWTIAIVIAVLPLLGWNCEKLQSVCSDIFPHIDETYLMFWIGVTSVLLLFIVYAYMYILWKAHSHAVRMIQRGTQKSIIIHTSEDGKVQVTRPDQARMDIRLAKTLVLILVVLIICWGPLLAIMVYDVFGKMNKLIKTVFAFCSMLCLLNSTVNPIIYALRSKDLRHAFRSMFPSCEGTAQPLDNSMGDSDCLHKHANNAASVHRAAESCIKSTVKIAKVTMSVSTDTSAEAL

| SMILES | Activity (Cannabinoid receptor 2 [1]) [%] | Ki (Cannabinoid receptor 2 [2]) [nM] | Ki (Cannabinoid receptor 2 [3]) [nM] | Ratio Ki (Homo sapiens) | Ki (Cannabinoid receptor 1 [4]) [nM] | Ki (Cannabinoid receptor 1 [5]) [nM] | EC50 (Cannabinoid receptor 2 [6]) [nM] | Activity (Cannabinoid receptor 2 [7]) [%] | Activity [8] [%] | Activity (Cannabinoid receptor 1 [9]) [%] | Activity (Cannabinoid receptor 2 [10]) |
| --- | --- | --- | --- | --- | --- | --- | --- | --- | --- | --- | --- |
| CCCCCn1cc(C(=O)NC2CCCCCC2)c(=O)n2nc(C(C)(C)C)cc12 | 213 | 7.22 | 7.52 | 84 | 650 | 605 | 351 | 151 | – | – | – |
| CCCCCn1cc(C(=O)NC2CCCCC2)c(=O)n2nc(-c3ccccc3Cl)cc12 | 55 | 47 | 52 | > 212 | > 10000 | > 10000 | – | 37 | 40 | 34 | – |
| CCCCCn1cc(C(=O)NC2CCCCCC2)c(=O)n2nc(-c3ccc(Cl)cc3)cc12 | 162 | 6.31 | 6.53 | > 1580 | > 10000 | > 10000 | – | 121 | 47 | 40 | – |
| CCCCCn1cc(C(=O)NC23CC4CC(CC(C4)C2)C3)c(=O)n2nc(C)c(Br)c12 | 48 | 220 | 272 | > 45 | > 10000 | > 10000 | – | 32 | 1 | 1 | – |
| CCCCCn1cc(C(=O)NC23CC4CC(CC(C4)C2)C3)c(=O)n2nc(C)c(-c3ccc(OC)cc3)c12 | 60 | 350 | 434 | > 28 | > 10000 | > 10000 | – | 36 | 5 | 4 | – |
| CCCCCn1cc(C(=O)NC2CCCCC2)c(=O)n2nc(-c3ccc(C)cc3)cc12 | 93 | 57 | 62 | > 175 | > 10000 | > 10000 | – | 63 | 25 | 20 | – |
| CCCCCn1cc(C(=O)NC23CC4CC(CC(C4)C2)C3)c(=O)n2nc(-c3ccco3)cc12 | 124 | 4.92 | 5.14 | > 2030 | > 10000 | > 10000 | – | 107 | 40 | 34 | – |
| CCCCCn1cc(C(=O)NC2CCCCC2)c(=O)n2nc(-c3ccc(Cl)cc3)cc12 | 94 | 55 | 58 | > 181 | > 10000 | > 10000 | – | 79 | 8 | 15 | – |
| CCCCCn1cc(C(=O)NC23CC4CC(CC(C4)C2)C3)c(=O)n2nc(-c3ccccc3)cc12 | 195 | 2.56 | 2.74 | > 3910 | > 10000 | > 10000 | 195 | 163 | 40 | 43 | – |
| CCCCCn1cc(C(=O)NC23CC4CC(CC(C4)C2)C3)c(=O)n2nc(-c3ccc(Cl)cc3)cc12 | 183 | 3.88 | 4.21 | > 2580 | > 10000 | > 10000 | – | 144 | 10 | 13 | – |
| CCCCCn1cc(C(=O)NC23CC4CC(CC(C4)C2)C3)c(=O)n2nc(-c3ccc(C)s3)cc12 | 68 | 11.6 | 12.2 | > 862 | > 10000 | > 10000 | – | 38 | 33 | 31 | – |
| CCCCCn1cc(C(=O)NC23CC4CC(CC(C4)C2)C3)c(=O)n2nc(CC)cc12 | 243 | 0.84 | 0.96 | 143 | 150 | 120 | 95 | 173 | – | – | Active |
| CCCCCn1cc(C(=O)NC2CCCCC2)c(=O)n2nc(-c3ccccc3C)cc12 | 94 | 40 | 48 | > 250 | > 10000 | > 10000 | – | 73 | 30 | 16 | – |
| CCCCCn1cc(C(=O)NC23CC4CC(CC(C4)C2)C3)c(=O)n2nc(-c3ccccc3C)cc12 | 184 | 2.86 | 3.21 | > 3500 | > 10000 | > 10000 | – | 155 | 30 | 22 | – |

Source: ChEMBL document CHEMBL2380310, “Discovery of 7-oxopyrazolo[1,5-a]pyrimidine-6-carboxamides as potent and selective CB(2) cannabinoid receptor inverse agonists” (J Med Chem, 2013)
